This is an account of results in ChEMBL document CHEMBL1124510, “(+/-)-7-chloro-8-hydroxy-1-(4'-[125I]iodophenyl)-3-methyl-2,3,4,5- tetrahydro-1H-3-benzazepine: a potential CNS D-1 dopamine receptor imaging agent” (J Med Chem, 1989).

For data set [1], the species on record is Rattus norvegicus. The data set can be described thus: (§1) In vitro binding affinity to the rat striatal homogenate. The essentials: (§2)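 Saturation binding of [125I]FISCH to male Sprague-Dawley rat (200-250 g) striatal membranes. Tissue homogenized in ice-cold 50 mM Tris-HCl pH 7.4, pelleted twice at 20000g. Assay buffer 50 mM Tris pH 7.4, 120 mM NaCl, 5 mM KCl, 2 mM CaCl2, 1 mM MgCl2, with 40-60 μg protein. Incubated 20 min at 37 °C with stirring, then filtered through protamine-treated GF/B filters. Specific binding gives […].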

Data set [2] addresses T1, D(1A) dopamine receptor (Rattus norvegicus, UniProt P18901). The data set can be described thus: In vitro binding affinity towards Dopamine receptor D1 by displacing [125I]FISCH radioligand in rat striatal homogenate. The essentials: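 Assay buffer 50 mM Tris pH 7.4 with NaCl, KCl, CaCl2 and MgCl2, 40-60 μg protein. Incubated 20 min at 37 °C with stirring, then vacuum-filtered on GF/B filters pretreated with 0.2% protamine sulfate and washed with cold Tris.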

In data set [3] the target is T1, D(1A) dopamine receptor. Description: In vitro binding affinity towards dDopamine receptor D1 by displacing [125I]FISCH radioligand in rat striatal homogenate. In short, it runs like this:
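Competition against 0.15-0.30 nM [125I]FISCH on rat striatal membranes, each competitor at 7-11 concentrations. Assay buffer 50 mM Tris pH 7.4 with NaCl, KCl, CaCl2 and MgCl2, 40-60 μg protein. Incubated 20 min at 37 °C with stirring, then vacuum-filtered on GF/B filters pretreated with 0.2% protamine sulfate and washed with cold Tris.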

For data set [4], the species on record is Rattus norvegicus. Description: Selectivity ratio for biodistribution in brain and blood of rats after 15 minutes; Expressed as percent dose/gram ratio. Format: ADME, organism-based. The note with it: 0.25 h. In short, it runs like this:
(§3)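 After femoral iv injection of [125I]FISCH in saline into halothane-anesthetized male Sprague-Dawley rats, tissues were weighed and gamma-counted. Percent dose/gram was calculated against the diluted injected dose, and the ratio was taken from the percent dose/gram values.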

The species entered for data set [5] is Rattus norvegicus. Description: Selectivity ratio for biodistribution in brain and blood of rats after 2 minutes; Expressed as percent dose/gram ratio. Format: ADME, organism-based. The essentials: as §3
The species named for data set [6] is Rattus norvegicus. Description: Selectivity ratio for biodistribution in brain and blood of rats after 60 minutes; Expressed as percent dose/gram ratio. The note with it: 1 h. Format: ADME, organism-based. The essentials: as §3
Data set [7] deals with Rattus norvegicus. Description: In vivo biodistribution in rats after an intravenous injection at 60 min was determined in spleen; Expressed as percent dose/organ. Format: ADME, organism-based. The settings on record: 1 h. In short, it runs like this: (§4)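 [125I]FISCH in 0.2 mL saline was injected into the femoral vein of male Sprague-Dawley rats (225-300 g) under halothane. Rats were killed by cardiac excision at set times. Organs were weighed and gamma-counted against diluted aliquots of the dose. Blood and muscle totals assume 7% and 40% of body weight. Results are averages of six rats ± SD.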

The test system of data set [8] is Rattus norvegicus. The data set can be described thus: In vivo biodistribution in rats after an intravenous injection at 60 min was determined in thyroid; Expressed as percent dose/organ. Format: ADME, organism-based, Thyroid gland. The note with it: 1 h. The essentials:
as §4

Data set [9] has as its system Rattus norvegicus. Description: In vivo biodistribution in rats after an intravenous injection at 60 min was determined in lung; Expressed as percent dose/organ. Format: ADME, organism-based. The settings on record: 1 h. The essentials: as §4
In data set [10] the test system is Rattus norvegicus. The data set can be described thus: In vivo biodistribution in rats after an intravenous injection at 60 min was determined in skin; Expressed as percent dose/organ. Format: ADME, organism-based. The settings on record: 1 h. The essentials: as §4
Data set [11] relates to Rattus norvegicus. The data set can be described thus: In vivo biodistribution in rats after an intravenous injection at 15 min was determined in heart; Expressed as percent dose/organ. The note with it: 0.25 h. Format: ADME, organism-based. In short, it runs like this: as §4
Data set [12] concerns Rattus norvegicus. The data set can be described thus: In vivo biodistribution in rats after an intravenous injection at 15 min was determined in liver; Expressed as percent dose/organ. The class given is ADME, organism-based. The note with it: 0.25 h. In short, it runs like this:
as §4

Data set [13] has as its system Rattus norvegicus. Description: In vivo biodistribution in rats after an intravenous injection at 15 min was determined in lung; Expressed as percent dose/organ. The class given is ADME, organism-based. The settings on record: 0.25 h. The essentials:
as §4

In data set [14] the test system is Rattus norvegicus. The data set can be described thus: In vivo biodistribution in rats after an intravenous injection at 15 min was determined in muscle; Expressed as percent dose/organ. The class given is ADME, organism-based, Muscle tissue. The settings on record: 0.25 h. The essentials:
as §4

In data set [15] the test system is Rattus norvegicus. The data set can be described thus: In vivo biodistribution in rats after an intravenous injection at 15 min was determined in skin; Expressed as percent dose/organ. Format: ADME, organism-based. The note with it: 0.25 h. The essentials:
as §4

In data set [16] the test system is Rattus norvegicus. The data set can be described thus: In vivo biodistribution in rats after an intravenous injection at 15 min was determined in spleen; Expressed as percent dose/organ. The settings on record: 0.25 h. The class given is ADME, organism-based. The essentials:
as §4

For data set [17], the system named is Rattus norvegicus. The data set can be described thus: In vivo biodistribution in rats after an intravenous injection at 15 min was determined in thyroid; Expressed as percent dose/organ. Format: ADME, organism-based, Thyroid gland. The note with it: 0.25 h. The essentials:
as §4

The subject of data set [18] is Rattus norvegicus. Description: In vivo biodistribution in rats after an intravenous injection at 15 min was determined in kidney; Expressed as percent dose/organ. Format: ADME, organism-based. The note with it: 0.25 h. In short, it runs like this:
as §4

The subject of data set [19] is Rattus norvegicus. The data set can be described thus: In vivo biodistribution in rats after an intravenous injection at 2 min was determined in blood; Expressed as percent dose/organ. Format: ADME, organism-based. In short, it runs like this:
as §4

In data set [20] the test system is Rattus norvegicus. Description: In vivo biodistribution in rats after an intravenous injection at 2 min was determined in brain; Expressed as percent dose/organ. The class given is ADME, organism-based. The essentials: as §4
The test system of data set [21] is Rattus norvegicus. The data set can be described thus: In vivo biodistribution in rats after an intravenous injection at 2 min was determined in heart; Expressed as percent dose/organ. The class given is ADME, organism-based. The essentials:
as §4

The test system of data set [22] is Rattus norvegicus. Description: In vivo biodistribution in rats after an intravenous injection at 2 min was determined in kidney; Expressed as percent dose/organ. Format: ADME, organism-based. The essentials:
as §4

The test system of data set [23] is Rattus norvegicus. The data set can be described thus: In vivo biodistribution in rats after an intravenous injection at 2 min was determined in liver; Expressed as percent dose/organ. The class given is ADME, organism-based. In short, it runs like this: as §4
In data set [24] the test system is Rattus norvegicus. Description: In vivo biodistribution in rats after an intravenous injection at 2 min was determined in lung; Expressed as percent dose/organ. Format: ADME, organism-based. In short, it runs like this:
as §4

Data set [25] concerns Rattus norvegicus. The data set can be described thus: In vivo biodistribution in rats after an intravenous injection at 2 min was determined in muscle; Expressed as percent dose/organ. Format: ADME, organism-based, Muscle tissue. In short, it runs like this:
as §4

Data set [26] has as its system Rattus norvegicus. Description: In vivo biodistribution in rats after an intravenous injection at 2 min was determined in skin; Expressed as percent dose/organ. The class given is ADME, organism-based. The essentials: as §4
Data set [27] deals with Rattus norvegicus. Description: In vivo biodistribution in rats after an intravenous injection at 2 min was determined in spleen; Expressed as percent dose/organ. Format: ADME, organism-based. The essentials:
as §4

In data set [28] the test system is Rattus norvegicus. The data set can be described thus: In vivo biodistribution in rats after an intravenous injection at 2 min was determined in thyroid; Expressed as percent dose/organ. Format: ADME, organism-based, Thyroid gland. The essentials:
as §4

Data set [29] has as its system Rattus norvegicus. The data set can be described thus: In vivo biodistribution in rats after an intravenous injection at 60 min was determined in heart; Expressed as percent dose/organ. The class given is ADME, organism-based. The settings on record: 1 h. The essentials:
as §4

Data set [30] relates to Rattus norvegicus. The data set can be described thus: In vivo biodistribution in rats after an intravenous injection at 60 min was determined in kidney; Expressed as percent dose/organ. The class given is ADME, organism-based. The settings on record: 1 h. The essentials:
as §4

The test system of data set [31] is Rattus norvegicus. The data set can be described thus: In vivo biodistribution in rats after an intravenous injection at 60 min was determined in liver; Expressed as percent dose/organ. The class given is ADME, organism-based. The note with it: 1 h. In short, it runs like this:
as §4

In data set [32] the test system is Rattus norvegicus. Description: In vivo biodistribution in rats after an intravenous injection at 60 min was determined in muscle; Expressed as percent dose/organ. Format: ADME, organism-based, Muscle tissue. The note with it: 1 h. In short, it runs like this: as §4
In data set [33] the test system is Rattus norvegicus. The data set can be described thus: In vivo biodistribution in rats after an intravenous injection at 15 min was determined in blood; Expressed as percent dose/organ. The class given is ADME, organism-based. The note with it: 0.25 h. The essentials: as §4
For data set [34], the system named is Rattus norvegicus. The data set can be described thus: In vivo biodistribution in rats after an intravenous injection at 15 min was determined in brain; Expressed as percent dose/organ. Format: ADME, organism-based. The settings on record: 0.25 h. In short, it runs like this:
as §4

Data set [35] deals with T1, D(1A) dopamine receptor. The data set can be described thus: In vitro binding affinity to the rat striatal homogenate. In short, it runs like this: as §2
Data set [36] deals with Rattus norvegicus. The data set can be described thus: In vivo biodistribution in rats after an intravenous injection at 60 min was determined in blood; Expressed as percent dose/organ. Format: ADME, organism-based. The settings on record: 1 h. The essentials: as §4
Data set [37] deals with Rattus norvegicus. The data set can be described thus: In vivo biodistribution in rats after an intravenous injection at 60 min was determined in brain; Expressed as percent dose/organ. The settings on record: 1 h. Format: ADME, organism-based. In short, it runs like this:
as §4

Data set [38] addresses T1, D(1A) dopamine receptor. The description is as §1.

Each structure is given as a SMILES string. A value given as a limit tells only on which side of the number the result lay.

T1 sequence (P18901 whole entry): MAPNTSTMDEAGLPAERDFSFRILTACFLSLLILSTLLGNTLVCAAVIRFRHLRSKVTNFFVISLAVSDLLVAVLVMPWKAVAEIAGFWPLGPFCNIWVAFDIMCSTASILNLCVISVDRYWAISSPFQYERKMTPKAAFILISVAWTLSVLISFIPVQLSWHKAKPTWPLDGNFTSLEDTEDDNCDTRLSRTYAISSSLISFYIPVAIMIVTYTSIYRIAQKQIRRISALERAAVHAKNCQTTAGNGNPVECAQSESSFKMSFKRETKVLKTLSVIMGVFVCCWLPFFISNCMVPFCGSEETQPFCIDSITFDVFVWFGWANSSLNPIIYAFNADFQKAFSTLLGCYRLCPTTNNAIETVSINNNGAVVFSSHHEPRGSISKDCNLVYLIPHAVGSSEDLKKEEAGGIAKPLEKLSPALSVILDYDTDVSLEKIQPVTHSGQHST

By Kd is commonly meant a measure of binding affinity in units of concentration. Higher therefore signals weaker binding. `CN1CCc2cc(Cl)c(O)cc2[C@@H](c2ccccc2)C1` [SCH-23390] registered a Kd in the data set filed under Rattus norvegicus [1] of 0.36 nM.
Broadly, the Ki is a dissociation constant, usually derived from enzyme kinetics or from competition with a known ligand. The low end stands for tighter binding, the high end for weaker binding. `CN1CCc2cc(Cl)c(O)cc2C(c2ccc(I)cc2)C1` (racemic): on D(1A) dopamine receptor [2], affinity was put at a Ki of 1.71 nM.
As to `O=C(c1ccc(F)cc1)C1CCN(CCn2c(=O)[nH]c3ccccc3c2=O)CC1` [KETANSERIN], the Ki on D(1A) dopamine receptor [3] is greater than 3000 nM.
Take `CN1CCc2cc(Cl)c(O)cc2C(c2ccc([125I])cc2)C1` (stereo not given): the results for the Ratio in the data set filed under Rattus norvegicus [4], in the data set filed under Rattus norvegicus [5] and in the data set filed under Rattus norvegicus [6] were 6.19%, 7.35% and 3.08%, respectively. In addition, the Biodistribution is given as 0.67% with Rattus norvegicus [7]; 0.04% in the data set with Rattus norvegicus [8]; 1.47% in the data set with Rattus norvegicus [9]; 9.25% with Rattus norvegicus [10]; 0.38% in the data set on Rattus norvegicus [11]; 14.72% in the data set on Rattus norvegicus [12]. For the same compound, the Biodistribution is listed as 2.73% in the data set on Rattus norvegicus [13]; 34.22% in the data set with Rattus norvegicus [14]; 9.62% with Rattus norvegicus [15]; 0.56% in the data set on Rattus norvegicus [16]; 0.06% in the data set with Rattus norvegicus [17]; 2.09% in the data set on Rattus norvegicus [18]. For the same compound, the Biodistribution is recorded as 3.46% with Rattus norvegicus [19]; 2.27% with Rattus norvegicus [20]; 1.97% in the data set with Rattus norvegicus [21]; 5.98% with Rattus norvegicus [22]; 17.1% with Rattus norvegicus [23]; 8.55% in the data set on Rattus norvegicus [24]. In addition, the Biodistribution in the data set with Rattus norvegicus [25] was 35.68%; with Rattus norvegicus [26] it was 7.43%; with Rattus norvegicus [27] it was 2.79%; in the data set on Rattus norvegicus [28] it was 0.11%; in the data set with Rattus norvegicus [29], 0.18%; in the data set with Rattus norvegicus [30], 1.31%. The Biodistribution in the data set with Rattus norvegicus [31] was found to be 12.32%; in the data set on Rattus norvegicus [32], 19.07%; in the data set with Rattus norvegicus [33], 2.28%; with Rattus norvegicus [34], 1.4%; in the data set on Rattus norvegicus [36] it was 1.83%; in the data set with Rattus norvegicus [37], 0.55%. The Kd on D(1A) dopamine receptor [35] came out at 1.43 nM.
Regarding `CN1CCc2cc(I)c(O)cc2[C@@H](c2ccccc2)C1` (racemic), the Ki on D(1A) dopamine receptor [2] was determined as 13.4 nM. Further, the affinity in the data set filed under Rattus norvegicus [1], expressed as Kd, was 0.7 nM.
In turn, `CN1CCc2ccc(O)cc2[C@@H](c2ccccc2)C1` gave a Kd on D(1A) dopamine receptor [38] of 197 nM.
